Bioassay records: PubChem BioAssay, Broad Institute
These entries were drawn from the full list.
PGC1a acetyl up = raises PGC1a acetylation signal in U2OS cells; 350,000 tested, 0.21% active; activation, % at 15.6 µM; U2OS PGC1a acetylation AlphaScreen, overnight;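 active = every replicate reaching activation of at least 50%, whatever the mean replicate activation; inconclusive = replicates that disagree or another doubt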;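 also: hits raise the AlphaScreen acetylation signal above neutral controls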
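System: Flag-PGC1a/GCN5 U2OS cells | Quantity: 7000 cells/well | Times: Overnight compound treatment, 37 °C | Measured by: AlphaScreen proximity luminescence, anti-acetyl-lysine antibody | Dosing: One concentration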
G6PC hep suppr = PGC-1a acetylation activators affecting G6PC expression in hepatocytes | shares compounds with PGC1a acetyl up | primary mouse hepatocytes, G6PC mRNA qPCR, forskolin | G6PC suppression (normalized activity, % of positive control; higher = more suppression), % at 26 µM | 240 tested, under 10 active | AID 743463;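 active = dose curves showing G6PC suppression whose half-maximal dose is at most twice the top valid dose; inconclusive = flat curves with moderate negative activity, or unreliable fits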;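 also: G6PC expression relative to GAPDH housekeeping gene as delta delta Ct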
PCK1 hep suppr = PGC-1a acetylation activators affecting PCK1 expression in hepatocytes; shares compounds with PGC1a acetyl up; primary mouse hepatocytes, PCK1 mRNA qPCR, forskolin-stimulated; PCK1 expression decrease, unspecified at 26 µM; 230 tested, under 10 active;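 active = compounds lowering PCK1 expression whose fitted half-maximal concentration is at most twice the top tested dose; inconclusive = flat fit with moderate opposite-direction effect, or poor fit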;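 also: higher delta delta Ct means lower PCK1 expression so positive values indicate hits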
PGC1a hep suppr = PGC-1a acetylation activator altering hepatocyte PGC-1a expression; primary mouse hepatocytes, PGC-1a mRNA qPCR, forskolin; top dose 26 µM; 240 tested, under 10 active; max activity (PGC-1a expression decrease), %; shares compounds with PGC1a acetyl up;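 active = compound lowering PGC-1a expression with fitted half-maximal concentration at most twice its top tested dose; inconclusive = flat curve with moderate opposite-direction effect, or poor fit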
Of the large screens only hits and unclear results are named; the others gave an inactive call (follow-up assays come after a bar, where shown).

Cc1ccc(-c2nc(NC(=O)c3nn(C)cc3[N+](=O)[O-])sc2C)cc1C	none
CN(Cc1ccccc1)S(=O)(=O)c1ccc(S(=O)(=O)N(Cc2ccc(F)cc2)C2CCCC2)cc1	none
C[C@@H]1CN([C@@H](C)CO)C(=O)c2cc(NC(=O)c3ccncc3)ccc2O[C@@H](C)CCCCO[C@@H]1CN(C)Cc1ccncc1	none
O=C1C=CCCN1C(=O)/C=C/c1ccccc1Cl	none
N#Cc1ccccc1COC(=O)c1ccc2c(c1)OCCO2	PGC1a acetyl up inconclusive | G6PC hep suppr inactive | PCK1 hep suppr inactive | PGC1a hep suppr inactive
O=S(=O)(c1cnccc1N1CCN(/N=C/c2ccccc2)CC1)N1CCCCC1	none
CCCCn1c(CN(Cc2ccccc2)Cc2ccccc2)nc2c1c(=O)n(C)c(=O)n2C	PGC1a acetyl up inconclusive | G6PC hep suppr inactive | PCK1 hep suppr inactive | PGC1a hep suppr inactive
CCN1CCN(Cc2ccc(NC(=O)c3cc(NC(=O)c4cncc(-c5ccc(C#N)cc5)c4)cc(OC)c3)cc2C(F)(F)F)CC1	none
C[C@@H]1CCCCO[C@H](CN(C)C(=O)Cc2ccccc2)[C@H](C)CN([C@@H](C)CO)C(=O)c2cc(N(C)C)ccc2O1	none
CCOC(=O)C1(CC2CCCCO2)CCN(C(=O)Nc2ccc(SC)cc2)CC1 (configuration not stated)	none
O=C(NCc1csc(-c2cccs2)n1)c1cccc(Cl)c1	none | G6PC hep suppr inactive | PCK1 hep suppr inactive | PGC1a hep suppr inactive
CC1=NN(c2ccc(C)c(C)c2)C(=O)/C1=C\C=C\c1ccc([N+](=O)[O-])o1	none
CC(C)(C)c1ccc(-n2nc(C#N)c(Cl)cc2=O)cc1	none
Cc1c(C(=O)N2CCN(c3ccccn3)CC2)sc2ncnc(N3CCN(c4ccccc4)CC3)c12	none
O=S(=O)(Nc1cccc(CCc2ccccn2)c1)c1ccc2ccccc2c1	none
C[C@@H]1CN([C@@H](C)CO)C(=O)c2cccc(NC(=O)C3CCCCC3)c2O[C@@H]1CN(C)CC1CCCCC1	none
CCn1c(CSc2nnc3ccccn23)nc2cc(C(=O)O)ccc21	none
CN1CCN(c2ccc(CNC(=O)c3ccc(-c4ccnn4C)c4ccoc34)cc2)CC1	PGC1a acetyl up inconclusive | PCK1 hep suppr inconclusive | PGC1a hep suppr inactive
CCN(CC)c1ccc(C(=C2C=CC(=[N+](CC)CC)C=C2)c2ccc(N(CC)CC)cc2)cc1	none
CCCCS(=O)(=O)/C=C\C=C/S(=O)(=O)CCCC	none
COc1ccc(-c2cc(-c3ccccc3O)[nH]n2)cc1OC	PGC1a acetyl up 95 | G6PC hep suppr inactive | PCK1 hep suppr inactive | PGC1a hep suppr inactive
Cc1ccc(-c2nnc(N3CCN(C(=O)COc4ccccc4)CC3)c3ccccc23)cc1	PGC1a acetyl up 94.2 | G6PC hep suppr inactive | PGC1a hep suppr inactive
O=C1Nc2c(Br)cc(Br)c3cccc1c23	none
O=C(CCc1nc2ccccc2c(=O)[nH]1)OCC(=O)N1CCc2ccccc21	none
CCOCCn1c(CN(Cc2ccccc2)Cc2ccccc2)nc2c1c(=O)[nH]c(=O)n2C	PGC1a acetyl up inconclusive | G6PC hep suppr inactive | PCK1 hep suppr inactive | PGC1a hep suppr inactive
COC(=O)c1ccc(Cl)c(NC(C)=O)c1	none
CC(=O)c1ccc(N2CCN(C(=O)C(=O)c3c(C)[nH]c4ccccc34)CC2)cc1	PGC1a acetyl up 65.6 | G6PC hep suppr inactive | PCK1 hep suppr inactive | PGC1a hep suppr inactive
Cc1ccc(CNC(=O)c2ccc(CS(=O)(=O)c3ccccc3)o2)cc1	none
CC(C)[C@H](NC(=O)NCc1cccs1)C(=O)O	none
CC1CCCN(C(=O)Cc2ccc(F)cc2)C1 (configuration not stated)	none
Cn1c(C(C#N)C(=O)c2sc3ccccc3c2Cl)nc2ccccc21 (configuration not stated)	none
Cc1ccc(-n2cccn2)c(CN2CCCC(C(=O)c3sccc3C)C2)c1 (configuration not stated)	PGC1a acetyl up 68 | PGC1a hep suppr inconclusive
CC(=O)Nc1ccc(NC(=O)CN(c2cc(Cl)ccc2Cl)S(C)(=O)=O)cc1	PGC1a acetyl up 117 | G6PC hep suppr inactive | PGC1a hep suppr inactive
C=CCNC(=S)N1CCN(CCN=CC2=C(O)CC(c3ccco3)CC2=O)CC1 (configuration not stated)	none
O=C(Cc1cccnc1)N1CC(=O)N2[C@H](CO)[C@@H](c3ccc(C#CC4CCCCC4)cc3)[C@H]2C1	none
O=C1c2ccc(-c3ccc4c(c3)C(=O)N(CCCO)C4=O)cc2C(=O)N1CCCO	none
COc1ccc(Cl)cc1NC(=O)NCC1CCN(C(=O)OC(C)(C)C)CC1	none
CC(=O)N(C)C[C@H]1Oc2ncc(C#CCc3ccccc3)cc2C(=O)N([C@@H](C)CO)C[C@H]1C	none
CCc1nnc(N/N=C/c2ccccc2Cl)n1N	none
Cc1cc(NS(=O)(=O)c2ccc(NC(=O)COc3c(C)cc(Br)cc3C)cc2)no1	none
O=C(c1nc2nc(-c3ccccc3)cc(C(F)(F)F)n2n1)N1CCCCC1	none
O=C(Nc1ccc(-c2noc(-c3cccs3)n2)cc1)c1cccnc1	PGC1a acetyl up 137 | G6PC hep suppr inactive | PCK1 hep suppr inactive | PGC1a hep suppr inconclusive
COc1cc(CCC(=O)Nc2cc(C)cc(C)c2)cc(OC)c1OC	none
CCCCC(O)(CCCC)C(=O)N/N=C(\C)c1ccc(Cl)cc1	none
COc1cc(CN2CCN(Cc3ccccc3C(F)(F)F)CC2)cc(OC)c1OC	none
COc1ccc(-c2nc3ccccc3c(=O)o2)cc1OC	none
COc1ccc(Cc2nc(-c3ccc(NC(=O)c4cccnc4)cc3)no2)cc1	PGC1a acetyl up 240 | G6PC hep suppr inactive | PCK1 hep suppr inactive | PGC1a hep suppr inactive
Cc1ccc(CN(CC(O)COc2cccc3[nH]cc(C)c23)C(C)(C)C)cc1 (configuration not stated)	PGC1a acetyl up 90 | G6PC hep suppr inactive | PCK1 hep suppr inactive | PGC1a hep suppr inactive
Cc1ccc(S(=O)(=O)N2CCCC2)cc1C(=O)O	none
